Screening data as filed in PubChem BioAssay.
Shown are actives, neighbours in structure and some others; about 2.3% of the full set was active somewhere.
EWS-Fli block – EWS/Fli-driven NR0B1 reporter inhibitors, primary screen, A673 cells, NR0B1 luciferase, luminescence, MLPCN library | viability-normalised | inhibition, % at 12.6 µM | 350,000 compounds, 0.67% hits;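 active = mean inhibition of at least 50% after viability correction, with every replicate also passing that limit; inconclusive = mean reaches 50% but only one of two replicates passes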;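 also: firefly luciferase signal divided by Alamar Blue viability fluorescence both relative to DMSO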
F508del corr – F508del CFTR correction, initial screen, CFBE line, single point; CFBE cells, YFP halide quenching; stimulated with forskolin plus potentiator P3; % fluorescence drop versus neutral controls; activity (quench increase), % at 7.58 µM; 350,000 compounds, 0.36% hits; AID 720511, 2013;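 active = mean added fluorescence quench of at least 8% versus neutral control, with both replicates also reaching 8%; inconclusive = only one of the mean or replicate conditions met; inactive = mean below 8% and not both replicates reaching 8%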;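 also: cells transiently co-express mutant CFTR-F508del with the halide-sensitive YFP; corrector assay measuring rescue of mutant channel to the surface after 24 h compound exposure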
FN deposit inh – inhibitors of fibronectin matrix deposition, primary screen, AH1F cells, Alexa488-fibronectin fluorescence, plate reader | AH1F fibroblasts, overnight | inhibition, % at 12.6 µM | 350,000 compounds, 0.086% hits | AID 743247, 2014;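 active = mean inhibition across replicates of 30% or more, regardless of how many single replicates reach that level; inconclusive = mean under 30% yet at least half of replicates reach 30%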
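Schedule: 1 h cell adhesion before compound, then overnight fibronectin incubation; test system: AH1F fibroblast monolayer depositing Alexa488-labelled fibronectin into matrix; quantity: 10000 AH1F cells per well; probe or stimulus: fluorescent fibronectin at 24 nM final; signal: fluorescence, ex 485 nm, em 525 nm; evaluation: percent inhibition as loss of matrix-bound fibronectin fluorescence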
PAX8 reporter – inhibitors of PAX8-driven TPO luciferase reporter, primary screen, RMG-I cells, single concentration; SteadyGlo, 24 h; inhibition, % at 12.6 µM; 360,000 compounds, 1.2% hits; AID 652154, 2013;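 active = mean replicate inhibition at least 60% with every replicate also reaching 60%; inconclusive = only one of the two criteria is met; inactive = mean below 60% and not all replicates reaching 60%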;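 also: luciferase light reporting Pax8 driven TPO promoter activity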
PGC1a acetyl inh – inhibitors of PGC1a acetylation signal, primary screen, cell-based, U2OS, AlphaScreen, inhibitor mode; AID 651687, 2012; AlphaScreen anti-acetyl-lysine; with virally co-expressed GCN5 acetyltransferase; inhibition, % at 15.6 µM; 350,000 compounds, 0.17% hits;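 active = every replicate shows inhibition of at least 40%; inconclusive = mean inhibition at least 40% but some replicate below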
HIV Env fusion – inhibitors of HIV-1 Env-driven cell-cell fusion, primary screen, HeLa-JRFL effector, CEM21 target cells, luciferase. inhibition, % at 12.3 µM. 360,000 compounds, 1.1% hits. AID 651610, 2012;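 active = mean replicate inhibition score of at least 50 and every replicate individually at or above 50; inconclusive = only one of the two criteria met; inactive = mean below 50 and not all replicates reaching 50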
Hits are given with their value; - = inactive; ? = inconclusive; . = no result shown; [ ] = another dose, or the depositor's remark.

SMILES	EWS-Fli block	F508del corr	FN deposit inh	PAX8 reporter	PGC1a acetyl inh	HIV Env fusion
COc1cccc(S(=O)(=O)N2CC3(CN(C(=O)Nc4cccc(F)c4)[C@@H](CO)c4[nH]c5cc(OC)ccc5c43)C2)c1	-	-	.	.	.	93.3[16.7 µM]
Cc1ccc(-c2cc(=O)c3cc(C)ccc3[nH]2)cc1	59.1	-	-	-	.	-
Cc1ccc(S(=O)(=O)Nc2ccc3c(c2)C(=O)N([C@H](C)CO)C[C@@H](C)[C@@H](CN(C)S(=O)(=O)c2ccc(Cl)cc2)OCCCC[C@@H](C)O3)cc1	-	-	-	-	-	-
Cc1ccc(-c2nnc(SCC(=O)Nc3ccccc3F)o2)cc1	85	-	-	-	.	66
CN(C)Cc1cn(CC[C@H]2CC[C@@H](NS(=O)(=O)c3ccccc3)[C@@H](CO)O2)nn1	-	-	.	.	-	-
COc1ccc(COC(=O)C2=C(C)NC(=O)NC2c2ccc(OC)cc2)cc1 (stereo not drawn)	-	-	-	-	-	72
O=[N+]([O-])c1c(Nc2ccccc2O)cc(Cl)c2nonc12	66	-	-	91	-	-
C[C@H]1CN(C)C(=O)c2cccc([N+](=O)[O-])c2O[C@@H]1CN(C)C(=O)OC(C)(C)C	.	.	-	.	.	.
CC(C)CC#Cc1ccc2c(c1)O[C@H](CN(C)Cc1ccccc1)[C@H](C)CN([C@@H](C)CO)S2(=O)=O	-	-	-	.	48.0	-
Cc1ccc(S(=O)(=O)N(C)C[C@@H]2OCCCC[C@@H](C)Oc3ccc(N(C)C)cc3C(=O)N([C@@H](C)CO)C[C@H]2C)cc1	-	-	-	-	-	-
COc1cccc(C(=O)Nc2nc3ccccc3s2)c1	-	-	-	-	-	-
C[C@H](CO)N1C[C@H](C)[C@@H](CN(C)S(C)(=O)=O)Oc2ncc(C#CC3CCCC3)cc2C1=O	-	-	-	.	-	-
C[C@H](NC(=O)C[C@H]1CC[C@@H](NC(=O)CN2CCOCC2)[C@H](CO)O1)c1ccccc1	-	-	-	-	-	-
CCCCOCCCNC(=O)C[C@H]1C[C@@]2(C(=O)OC)C(=C[C@H](C(C)(C)C)O[C@@H]2C)N(Cc2ccc3c(c2)OCO3)C1=O	-	-	-	-	.	74
CC(=O)c1cccc(Nc2c3c(nc4ccccc24)CCC3)c1	56.5	14.8	-	-	-	-
C[C@H](CO)N1C[C@H](C)[C@H](CN(C)Cc2ccc(-c3ccccc3)cc2)Oc2c(NS(=O)(=O)c3ccc(F)cc3)cccc2C1=O	-	-	-	64.7	-	-
CC(=O)c1ccc(Nc2c3c(nc4ccccc24)CCCC3)cc1	71.1	-	-	-	-	-
CCc1ccc(-n2cc(-c3ccc(F)cc3)[n+]3c2SCCC3)cc1	-	-	-	-	-	-
C[C@@H]1CCCCO[C@@H](CN(C)S(=O)(=O)c2ccccc2)[C@H](C)CN([C@H](C)CO)C(=O)c2cc(NC(=O)Nc3ccc(C(F)(F)F)cc3)ccc2O1	-	-	-	88.9	-	-
C[C@@H](c1ccccc1)N1C[C@H]2CCCN2c2cc(Br)ccc2S1(=O)=O	62.6	-	-	-	-	-
C=CC[n+]1c(-c2ccccc2)csc1NC(C)(C)C	-	-	-	-	.	-
CCCC#Cc1ccc2c(c1)O[C@@H](CN(C)C(=O)C1CCC1)[C@@H](C)CN([C@@H](C)CO)S2(=O)=O	-	-	-	.	-	-
C[C@@H]1CCCCO[C@@H](CN(C)S(=O)(=O)c2ccc(F)cc2)[C@H](C)CN([C@@H](C)CO)C(=O)c2cc(NC(=O)Nc3ccc(C(F)(F)F)cc3)ccc2O1	-	-	-	-	-	?
CC(=O)c1ccc(Nc2nc(-c3sc(C)nc3C)cs2)cc1	65.7	-	-	-	-	-
COCC(=O)Nc1ccc2c(c1)[C@H]1C[C@H](CC(=O)N[C@H](C)c3ccccc3)O[C@@H](CO)[C@H]1O2	-	-	.	-	-	-
SMILES	EWS-Fli block	F508del corr	FN deposit inh	PAX8 reporter	PGC1a acetyl inh	HIV Env fusion
CCn1c(SCC(=O)NCCc2ccccc2)nc2c([nH]c3ccccc32)c1=O	-	-	-	-	-	66.8
CCCn1c(NC(=O)c2cccc(S(=O)(=O)N3CCCC3)c2)nc2ccccc21	.	.	-	73.8	.	132.4
COc1ccc(NC(=O)CSc2nc(O)cc(=O)n2-c2ccccc2)cc1	-	-	.	-	-	-
O=C(C[C@@H]1C[C@H]2c3cc(NC(=O)C4CCC4)ccc3O[C@H]2[C@H](CO)O1)NCC(F)(F)F	-	-	-	-	-	92.9[16.7 µM]
CO[C@@H]1CN(C)C(=O)c2ccc(NC(C)=O)cc2OC[C@H](C)N(S(=O)(=O)c2cn(C)cn2)C[C@H]1C	-	-	-	-	-	.
CC(=O)Nc1ccc(S(=O)(=O)c2ccnc3cc(Cl)ccc23)cc1	-	-	-	110.5	.	-
O=C(C[C@H]1C[C@H]2c3cc(NC(=O)C4CCC4)ccc3O[C@H]2[C@@H](CO)O1)NCC(F)(F)F	-	-	-	-	-	56.5[16.7 µM]
Cc1c(C2Nc3ccccc3C2C)[nH]c2ccccc12 (stereo not drawn)	-	10	-	-	.	-
C[C@@H]1CCCCO[C@H](CN(C)S(=O)(=O)c2ccc(Cl)cc2)[C@H](C)CN([C@H](C)CO)C(=O)c2cc(N(C)C)ccc2O1	-	-	.	68.4	-	-
CC(C)CC#Cc1ccc2c(c1)O[C@@H](CN(C)Cc1ccccc1)[C@H](C)CN([C@@H](C)CO)S2(=O)=O	-	-	-	.	-	-
Cc1ccc(S(=O)(=O)N2C[C@@H]3[C@H]4CC[C@H](C4)[C@@H]3[C@@H](C)[C@@H]2c2ccn(Cc3ccccc3)c2)cc1	-	-	-	-	.	63
COCCOC(=O)c1[nH]c2c(c1C)C(=O)CC(c1ccco1)C2 (stereo not drawn)	64.9	-	-	-	.	-
CN(C)C(=O)C[C@@H]1C=C[C@@H](NC(=O)NC2CCCC2)[C@@H](CO)O1	-	-	-	-	-	-
CCC(=O)N(C)C[C@H]1Oc2cc(C3=CCCCC3)ccc2S(=O)(=O)N([C@@H](C)CO)C[C@H]1C	-	-	.	.	-	-
CNC[C@@H]1Oc2ccccc2C(=O)N(C)C[C@H]1C	.	.	-	.	.	.
CC1(C(=O)Nc2cccc(C#N)c2)CCN1C(=O)CCc1ccccc1 (stereo not drawn)	-	-	-	-	44	-
COc1ccc(C(=O)N2c3ccccc3C=CC2C#N)cc1 (stereo not drawn)	-	-	-	-	.	-
COC(=O)C[C@@H]1CC[C@@H]2[C@H](COC[C@H](O)CN2CCC(F)(F)F)O1	-	-	-	-	-	-
